“And” between values parts separate entries of the source, which are not always exact repeats. Equal values may be shown once.
What was measured:
[1] = biological target: Human immunodeficiency virus type 1 integrase (Human immunodeficiency virus 1, UniProt Q7ZJM1); assay: Inhibitory activity against HIV-1 integrase.
MT4 = assay: Effective concentration required to reduce the exponential growth of MT-4/KB cells; type: functional, cell-based; settings: Homo sapiens
Outline: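 Cell-based HIV-1 multiplication assay in MT-4 cells, run in parallel with cytotoxicity on mock-infected cells. Value is the concentration giving 50% reduction of exponential growth of MT-4/KB cells. Mean of three independent determinations.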

[2] = (§1) Cytotoxic concentration required to reduce the viability of mock-infected cells was determined by using MTT assay
Outline: (§2)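 Viability of mock-infected cells read by MTT, run in parallel with the antiviral assay. Value is the dose giving a 50% loss of viability. Mean of three independent determinations.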

[3] = Selectivity index was determined; type: functional
[4] = as §1; type: functional; outline: as §2

Chain of Human immunodeficiency virus type 1 integrase (Q7ZJM1 whole entry): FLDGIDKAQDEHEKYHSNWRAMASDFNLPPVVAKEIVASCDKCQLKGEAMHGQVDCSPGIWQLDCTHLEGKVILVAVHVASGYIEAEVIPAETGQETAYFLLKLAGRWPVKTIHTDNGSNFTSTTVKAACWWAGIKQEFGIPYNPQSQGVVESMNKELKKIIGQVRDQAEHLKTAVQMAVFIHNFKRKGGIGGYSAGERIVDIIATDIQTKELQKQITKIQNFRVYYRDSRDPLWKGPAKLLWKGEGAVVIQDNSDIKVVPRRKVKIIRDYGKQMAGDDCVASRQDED

IC50 [1]	SMILES	EC50 (MT4)	CC50 [2]	Selectivity index [3]	CC50 [4]
61 µM and 72 µM	O=C(/C=C/c1cccn1Cc1ccc(F)cc1)CC(=O)C(=O)O	11 µM	80 µM	7.3	
	CCOC(=O)C(=O)CC(=O)/C=C/c1cccn1Cc1ccccc1		17 µM		
50 µM and 65 µM	O=C(/C=C/c1cccn1Cc1ccc(Cl)cc1)CC(=O)C(=O)O	> 95 µM	95 µM		
76 µM and 92 µM	O=C(/C=C/c1cccn1Cc1ccc([N+](=O)[O-])cc1)CC(=O)C(=O)O	> 33 µM			33 µM
	COc1ccc(Cn2cccc2/C=C/C(=O)CC(=O)C(=O)O)cc1	> 78 µM	78 µM		
57 µM and 45 µM	CCOC(=O)C(=O)CC(=O)/C=C/c1cccn1Cc1ccc([N+](=O)[O-])cc1	> 31 µM	31 µM		
	O=C(O)C(=O)CC(=O)c1cccn1Cc1ccc(F)cc1	1.5 µM			
	CCOC(=O)C(=O)CC(=O)/C=C/c1cccn1Cc1ccc(Cl)cc1	> 52 µM	52 µM		
	O=C(/C=C/c1cccn1Cc1ccccc1)CC(=O)C(=O)O	1.5 µM	61 µM		
	CCOC(=O)C(=O)CC(=O)/C=C/c1cccn1Cc1ccc(C)cc1	> 7 µM	7 µM		
	CCOC(=O)C(=O)CC(=O)/C=C/c1cccn1Cc1ccc(F)cc1	12 µM	55 µM		
	CCOC(=O)C(=O)CC(=O)/C=C/c1cccn1Cc1ccc(OC)cc1	> 27 µM	27 µM		
	Cc1ccc(Cn2cccc2/C=C/C(=O)CC(=O)C(=O)O)cc1	> 41 µM	41 µM		

Source: ChEMBL document CHEMBL1147498, “6-aryl-2,4-dioxo-5-hexenoic acids, novel integrase inhibitors active against HIV-1 multiplication in cell-based assays” (Bioorg Med Chem Lett, 2004)
